The source made the active and inactive calls. The rule behind the calls is not given here.
What was measured:
Rattus norvegicus [1] = assay: Ability to inhibit the passive cutaneous anaphylaxis (PCA) reaction in rats by peroral administration; type: functional
Procedure, shortened: (§1)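 Rats were sensitized by intradermal antiserum dilutions at several dorsal sites. After 48 h they were challenged iv with 1 mg ovalbumin in 1 mL saline containing 0.25% Evans blue. Drug was suspended in 1% gum tragacanth in saline and given ip or orally 10–15 min before challenge. Rats were killed 30 min later and the mean orthogonal wheal diameter was measured.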

Rattus norvegicus [2] = assay: Inhibition of passive cutaneous anaphylaxis (PCA) reaction in rats by intraperitoneal administration of 5 mg/kg; type: functional; details: ip; procedure, shortened: as §1
Rattus norvegicus [3] = assay: Inhibition of passive cutaneous anaphylaxis (PCA) reaction in rats, peroral administration 5 mg/kg; type: functional; details: route oral; procedure, shortened: as §1
Rattus norvegicus [4] = assay: Ability to inhibit the passive cutaneous anaphylaxis (PCA) reaction in rats by intravenous administration of 0.5 mg/kg; type: functional
Procedure, shortened: (§2)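 Rats were given intradermal antiserum dilutions on the back. At 48 h, drug dissolved in the challenge solution (1 mg ovalbumin, 0.25% Evans blue, 1 mL saline) was injected iv with the antigen; sodium bicarbonate in slight molar excess was used if needed. Wheal diameters were read 30 min later and plotted against antiserum concentration, with the least-squares line extrapolated to a zero-antiserum base value. Five rats per group.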

Rattus norvegicus [5] = assay: Inhibition of the passive cutaneous anaphylaxis (PCA) reaction in rats by intravenous administration of 0.1 mg/kg; type: functional; procedure, shortened: as §2
Rattus norvegicus [6] = assay: Ability to inhibit the passive cutaneous anaphylaxis (PCA) reaction in rats by peroral administration of 10 mg/kg; type: functional; details: route oral; procedure, shortened: as §1
Rattus norvegicus [7] = assay: Inhibition of the passive cutaneous anaphylaxis (PCA) reaction in rats by intravenous administration of 0.01 mg/kg; type: functional; procedure, shortened: as §2
Rattus norvegicus [8] = assay: Ability to inhibit the passive cutaneous anaphylaxis (PCA) reaction in rats by peroral administration of 2 mg/kg; type: functional; procedure, shortened: as §1
Rattus norvegicus [9] = assay: Ability to inhibit the passive cutaneous anaphylaxis (PCA) reaction in rats by intravenous administration of 1.5 mg/kg; type: functional; procedure, shortened: as §2
Rattus norvegicus [10] = assay: Ability to inhibit the passive cutaneous anaphylaxis (PCA) reaction in rats by peroral administration; Inactive; type: functional, organism-based; procedure, shortened: as §1
Rattus norvegicus [11] = assay: Ability to inhibit the passive cutaneous anaphylaxis (PCA) reaction in rats by peroral administration of 5 mg/kg; type: functional; details: route oral; procedure, shortened: as §1
Rattus norvegicus [12] = assay: Ability to inhibit the passive cutaneous anaphylaxis (PCA) reaction in rats by intraperitoneal administration of 5 mg/kg; type: functional; details: ip; procedure, shortened: as §1
Rattus norvegicus [13] = assay: Ability to inhibit the passive cutaneous anaphylaxis (PCA) reaction in rats by intraperitoneal administration of 1 mg/kg; type: functional; details: ip; procedure, shortened: as §1
Rattus norvegicus [14] = assay: Ability to inhibit the passive cutaneous anaphylaxis (PCA) reaction in rats by peroral administration of 1 mg/kg; type: functional; details: route oral; procedure, shortened: as §1
Rattus norvegicus [15] = assay: Ability to inhibit the passive cutaneous anaphylaxis (PCA) reaction in rats by intravenous administration of 0.01 mg/kg; type: functional; procedure, shortened: as §2
Rattus norvegicus [16] = assay: Ability to inhibit the passive cutaneous anaphylaxis (PCA) reaction in rats by intravenous administration of 0.001 mg/kg; type: functional; procedure, shortened: as §2
Rattus norvegicus [17] = assay: Ability to inhibit the passive cutaneous anaphylaxis (PCA) reaction in rats by intravenous administration of 0.005 mg/kg; type: functional; procedure, shortened: as §2

SMILES	inhibition in vivo at 5 mg/kg (Rattus norvegicus [2]) [%]	inhibition in vivo at 5 mg/kg (Rattus norvegicus [3]) [%]	also measured
Cn1c2ccccc2c(=O)n2nc(C(=O)Nc3nn[nH]n3)cc12	51		Inhibition (Rattus norvegicus [1]): 0%
COc1ccc2c(c1)c(=O)n1nc(-c3nn[nH]n3)cc1n2C	100	0	inhibition in vivo at 0.5 mg/kg (Rattus norvegicus [4]): 100%
Cc1cccc2c(O)n3nc(C(=O)O)cc3nc12	58	0	
CCCOc1cccc2c(=O)n3nc(C(=O)O)cc3n(CCC)c12	72		
O=C(Nc1nn[nH]n1)c1cc2n(Cc3ccccc3)c3ccc(Cl)cc3c(=O)n2n1	3	0	
COc1cccc2c(O)n3nc(C(=O)Nc4nn[nH]n4)cc3nc12	100	14	
Cc1ccc2nc3cc(C(=O)O)nn3c(O)c2c1	100	0	
CCOC(=O)c1cc2n(CC)c3ccc(Cl)cc3c(=O)n2n1	100		
O=C(O)c1cc2nc3cccc(C(F)(F)F)c3c(O)n2n1	100	10	
O=C(Nc1nn[nH]n1)c1cc2nc3ccccc3c(O)n2n1	100	1	
Cc1cccc2c(O)n3nc(C(=O)Nc4nn[nH]n4)cc3nc12	100	9	
COc1ccc2nc3cc(C(=O)Nc4nn[nH]n4)nn3c(O)c2c1	80		inhibition in vivo at 0.1 mg/kg (Rattus norvegicus [5]): 90%; inhibition in vivo at 10 mg/kg (Rattus norvegicus [6]): 43%
COc1ccc2c(c1)c(=O)n1nc(C(=O)O)cc1n2C	81	4	inhibition in vivo at 0.5 mg/kg (Rattus norvegicus [4]): 100%; inhibition in vivo at 0.01 mg/kg (Rattus norvegicus [7]): 23%
O=C(O)c1cc2nc3ccc(O)cc3c(O)n2n1	100	0	
O=C(Nc1nn[nH]n1)c1cc2nc3ccc(Cl)cc3c(O)n2n1	22	8	
O=C(O)c1cc2n(Cc3ccccc3)c3ccc(Cl)cc3c(=O)n2n1		7	
Cn1c2ccccc2c(=O)n2nc(-c3nn[nH]n3)cc12	91	0	inhibition in vivo at 2 mg/kg (Rattus norvegicus [8]; route oral): 52%; inhibition in vivo at 0.5 mg/kg (Rattus norvegicus [4]): 84%; inhibition in vivo at 0.1 mg/kg (Rattus norvegicus [5]): 0%
O=C(O)c1cc(=O)c2c(OCC(O)COc3cccc4oc(C(=O)O)cc(=O)c34)cccc2o1 [CROMOLYN SODIUM]			inhibition in vivo at 1.5 mg/kg (Rattus norvegicus [9]): 50%; inhibition (Rattus norvegicus [10]): inactive
Cn1c2ccc(N)cc2c(=O)n2nc(C(=O)O)cc12	84	0	inhibition in vivo at 0.1 mg/kg (Rattus norvegicus [5]): 16%
Oc1c2ccccc2nc2cc(-c3nn[nH]n3)nn12	26	0	
COc1ccc2nc3cc(C(=O)O)nn3c(O)c2c1	94	0	inhibition in vivo at 0.01 mg/kg (Rattus norvegicus [7]): 30%
Cc1cc2n(C)c3ccc(C(=O)O)cc3c(=O)n2n1			inhibition in vivo at 2 mg/kg (Rattus norvegicus [8]; route oral): 9%; inhibition in vivo at 0.5 mg/kg (Rattus norvegicus [4]): 21%
Oc1c2cc(Cl)ccc2nc2cc(-c3nn[nH]n3)nn12	25	1	
COc1cc2nc3cc(C(=O)O)nn3c(O)c2cc1OC	97	5	inhibition in vivo at 0.1 mg/kg (Rattus norvegicus [5]): 100%; inhibition in vivo at 0.01 mg/kg (Rattus norvegicus [7]): 16%
Cn1c2ccc(Cl)cc2c(=O)n2nc(-c3nn[nH]n3)cc12	100	0	inhibition in vivo at 2 mg/kg (Rattus norvegicus [8]; route oral): 39%; inhibition in vivo at 0.5 mg/kg (Rattus norvegicus [4]): 100%; inhibition in vivo at 0.01 mg/kg (Rattus norvegicus [7]): 17%
Nc1ccc2nc3cc(C(=O)O)nn3c(O)c2c1	38	16	

SMILES	inhibition in vivo at 5 mg/kg (Rattus norvegicus [2]) [%]	inhibition in vivo at 5 mg/kg (Rattus norvegicus [3]) [%]	also measured
O=C(O)c1ccc2nc3cc(C(=O)O)nn3c(O)c2c1	21	7	
O=C(O)c1cc2nc3cc(Cl)c(Cl)cc3c(O)n2n1	9	0	
CC(=O)Nc1ccc2c(c1)c(=O)n1nc(C(=O)O)cc1n2C		0	
CCOC(=O)c1cc2nc3ccccc3c(O)n2n1	74	0	
O=C(Nc1nn[nH]n1)c1cc2nc3ccc(O)cc3c(O)n2n1	100		inhibition in vivo at 0.1 mg/kg (Rattus norvegicus [5]): 90%
O=C(O)c1cc2nc3c(O)cccc3c(O)n2n1	100		inhibition in vivo at 0.1 mg/kg (Rattus norvegicus [5]): 75%
COc1cc2nc3cc(C(=O)Nc4nn[nH]n4)nn3c(O)c2cc1OC	100	0	
O=C(O)c1cc2nc3ccc(Cl)cc3c(O)n2n1	45	0	
O=C(O)c1ccc2c(O)n3nc(C(=O)O)cc3nc2c1	74		inhibition in vivo at 0.1 mg/kg (Rattus norvegicus [5]): 56%
COc1cccc2c(=O)n3nc(C(=O)O)cc3n(C)c12	60		
O=C(O)c1cc2nc3ccc(F)cc3c(O)n2n1	95	16	inhibition in vivo at 0.1 mg/kg (Rattus norvegicus [5]): 62%; inhibition in vivo at 0.01 mg/kg (Rattus norvegicus [7]): 2%
COc1cccc2c(O)n3nc(-c4nn[nH]n4)cc3nc12	27	3	
Cn1c2ccccc2c(=O)n2nc(C(=O)O)cc12			inhibition in vivo at 5 mg/kg (Rattus norvegicus [11]): 40%; inhibition in vivo at 0.5 mg/kg (Rattus norvegicus [4]): 100%; inhibition in vivo at 5 mg/kg (Rattus norvegicus [12]): 100%
O=C(O)c1cc2nc3ccccc3c(O)n2n1	100	5	inhibition in vivo at 1 mg/kg (Rattus norvegicus [13]): 55%; inhibition in vivo at 1 mg/kg (Rattus norvegicus [14]): 23%; inhibition in vivo at 0.1 mg/kg (Rattus norvegicus [5]): 54%; inhibition in vivo at 0.01 mg/kg (Rattus norvegicus [15]): 0%
COc1cccc2nc3cc(C(=O)O)nn3c(O)c12	62	18	
Cn1c2ccc(F)cc2c(=O)n2nc(-c3nn[nH]n3)cc12	100	8	inhibition in vivo at 2 mg/kg (Rattus norvegicus [8]; route oral): 27%; inhibition in vivo at 0.1 mg/kg (Rattus norvegicus [5]): 100%; inhibition in vivo at 0.01 mg/kg (Rattus norvegicus [7]): 10%
COc1ccc2nc3cc(-c4nn[nH]n4)nn3c(O)c2c1	87		inhibition in vivo at 1 mg/kg (Rattus norvegicus [14]): 21%
CSc1ccc2nc3cc(C(=O)Nc4nn[nH]n4)nn3c(O)c2c1	90		
Cn1c2ccc(F)cc2c(=O)n2nc(C(=O)O)cc12	83		inhibition in vivo at 2 mg/kg (Rattus norvegicus [8]; route oral): 40%; inhibition in vivo at 0.5 mg/kg (Rattus norvegicus [4]): 84%
Cn1c2ccc(NC(=O)c3ccccc3)cc2c(=O)n2nc(C(=O)O)cc12	54	1	
Cn1c2ccc(Cl)cc2c(=O)n2nc(C(=O)O)cc12			inhibition in vivo at 1 mg/kg (Rattus norvegicus [13]; read-out: Inhibition): 59%; inhibition in vivo at 2 mg/kg (Rattus norvegicus [8]; read-out: Inhibition, route oral): 9%; inhibition in vivo at 0.5 mg/kg (Rattus norvegicus [4]): 70%
COc1cccc2nc3cc(C(=O)Nc4nn[nH]n4)nn3c(O)c12	100	18	
COc1cccc2c(O)n3nc(C(=O)O)cc3nc12	70	79	inhibition in vivo at 0.001 mg/kg (Rattus norvegicus [16]): 8%; inhibition in vivo at 0.005 mg/kg (Rattus norvegicus [17]): 31%; inhibition in vivo at 0.1 mg/kg (Rattus norvegicus [5]): 100%; inhibition in vivo at 0.01 mg/kg (Rattus norvegicus [7]): 74%; inhibition in vivo at 10 mg/kg (Rattus norvegicus [6]): 62%
Cc1ccc2c(c1)c(=O)n1nc(C(=O)O)cc1n2C			inhibition in vivo at 2 mg/kg (Rattus norvegicus [8]; route oral): 25%; inhibition in vivo at 0.5 mg/kg (Rattus norvegicus [4]): 55%
COc1cc2c(=O)n3nc(C(=O)O)cc3n(C)c2cc1OC	100	6	
CCn1c2ccc(Cl)cc2c(=O)n2nc(C(=O)O)cc12			inhibition in vivo at 0.1 mg/kg (Rattus norvegicus [5]): 16%
